# Experimental data from article PMC8891099 (Clinical Pharmacokinetics, 2021).
# Key:
# [1] = tested on: patients with CKD and T2D; test: FIDELIO-DKD phase III study, kidney outcome events; type: in vivo, human; conditions: finerenone group, 504 of 2833 patients, median follow-up of 2.6 years
# [2] = Population pharmacokinetic model of finerenone in FIDELIO-DKD; type: in vivo, human
# In short: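 Nonlinear mixed-effects model of sparse plasma levels after oral 10 or 20 mg once daily. Sampling was a month-4 trough plus post-dose samples at any time on yearly visits. Structure: two compartments with equal volumes, transit-compartment absorption and first-order elimination, starting from a phase IIb model. Covariate search used single addition and forward inclusion at p 0.01 and backward deletion at p 0.001.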
# [3] = tested on: patients with CKD and T2D; test: Parametric time-to-event exposure-response; type: in vivo; conditions: Homo sapiens, read-out: EC50 (half-maximal drug effect concentration)
# In short: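 Parametric time-to-event model (Weibull hazard) for the first composite kidney event, with exposure-response as an Emax function driven by central-compartment concentration. Input was individual concentration-time profiles from post-hoc PK estimates, actual dosing history and covariates; typical PK parameters were used for subjects lacking them. Delay and Hill coefficient were tested. Checked by visual predictive checks with observed dropout.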
# [4] = tested on: patients with CKD and T2D; conditions: corresponding to sustained eGFR decrease ≥ 57%, under finerenone treatment ref 3; cited from earlier work
# [5] = covariate parameter, population PK model
# [6] = inter-individual variability, population PK model
# [7] = population PK model estimate, FIDELIO-DKD patients
structure (smiles),measurement,setting,value
CCOc1ncc(C)c2c1[C@H](c1ccc(C#N)cc1OC)C(C(N)=O)=C(C)N2 [finerenone],patients with a kidney event contributing to the composite endpoint,[1],17.8%
same,Effect for Korean subjects on Vc/F,[2]; [5],1.29
same,Effect of body weight on Vc/F,[2]; [5],0.501
same,Absorption lag time,[2]; fixed in population PK model,0.215 (fixed) h
same,Ratio Vp/F and Vc/F,[2]; fixed in population PK model,1 (fixed)
same,Relative bioavailaility,[2]; fixed in population PK model,1 (fixed)
same,Covariance CL/F × Vc/F,[2]; [6],0.0442
same,ω^2 Vc/F,[2]; [6],0.104
same,dose linearity of pharmacokinetics,[2]; over the investigated dose range (10 and 20 mg once daily),dose linear
same,Inter-individual variability of CL/F expressed as CV,[2]; population PK model,"^aShrinkage was 26.6%, variability expressed as CV: 31.8%"
same,Inter-individual variability of Vc/F expressed as CV,[2]; population PK model,"^bShrinkage was 47.8%, variability expressed as CV: 33.0%"
same,CL/F,[2]; [7],29.9 L/h
same,Q/F,[2]; [7],0.335 L/h
same,Vc/F,[2]; [7],113 L
same,Ka,"[2]; population PK model estimate, FIDELIO-DKD patients, oral 10 or 20 mg once daily",22.5 h⁻¹
same,σ^2,"[2]; residual error, population PK model",0.313
same,EC50,[3],0.166 ng/mL
same,reduction of secondary endpoint doubling of serum creatinine,[4],32%
